Data on 3 molecules can be found in ChEMBL document CHEMBL4118021, “Studies of TAK1-centered polypharmacology with novel covalent TAK1 inhibitors” (Bioorg Med Chem, 2017).

The target of experiment [1] is Aurora kinase A (Homo sapiens) (UniProt O14965). In words: Inhibition of AurA in human SKCO1 cells at 1 uM after 4 hrs using biotin labeled GKFGNVYLAR probe by mass-spectrometric analysis relative to control. To be noted: pooled result: one value given for 3 cell lines, strains, targets or settings.
Chain of Aurora kinase A (Homo sapiens) (O14965 whole entry, looked up): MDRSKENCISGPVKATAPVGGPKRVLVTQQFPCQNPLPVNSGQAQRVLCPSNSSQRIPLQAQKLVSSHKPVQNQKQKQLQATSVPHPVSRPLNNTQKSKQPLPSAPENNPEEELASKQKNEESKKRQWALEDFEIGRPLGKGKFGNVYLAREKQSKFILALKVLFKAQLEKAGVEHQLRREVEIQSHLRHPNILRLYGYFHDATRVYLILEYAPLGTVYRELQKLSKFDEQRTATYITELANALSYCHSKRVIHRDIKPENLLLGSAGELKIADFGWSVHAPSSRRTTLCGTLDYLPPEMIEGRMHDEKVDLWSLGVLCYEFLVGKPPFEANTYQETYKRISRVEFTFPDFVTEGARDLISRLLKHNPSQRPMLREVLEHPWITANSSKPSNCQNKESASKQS
The target of experiment [2] is Interferon-induced, double-stranded RNA-activated protein kinase (Homo sapiens) (UniProt P19525). In words: Inhibition of PKR in human SKCO1 cells at 1 uM after 4 hrs using biotin labeled DLKPSNIFLVDTK probe by mass-spectrometric analysis relative to control. In kind it is cell-based. In a few lines: (§1)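 Live SK-CO-1 cells exposed to compound at 1 μM or DMSO for 4 h (KiNativ). Lysates then labeled with lysine-reactive ATP/ADP-biotin probe, and probe-labeled kinase peptides quantified by mass spectrometry. Percent inhibition of probe-dependent recovery calculated relative to DMSO-treated cells.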
Chain of Interferon-induced, double-stranded RNA-activated protein kinase (Homo sapiens) (P19525 whole entry): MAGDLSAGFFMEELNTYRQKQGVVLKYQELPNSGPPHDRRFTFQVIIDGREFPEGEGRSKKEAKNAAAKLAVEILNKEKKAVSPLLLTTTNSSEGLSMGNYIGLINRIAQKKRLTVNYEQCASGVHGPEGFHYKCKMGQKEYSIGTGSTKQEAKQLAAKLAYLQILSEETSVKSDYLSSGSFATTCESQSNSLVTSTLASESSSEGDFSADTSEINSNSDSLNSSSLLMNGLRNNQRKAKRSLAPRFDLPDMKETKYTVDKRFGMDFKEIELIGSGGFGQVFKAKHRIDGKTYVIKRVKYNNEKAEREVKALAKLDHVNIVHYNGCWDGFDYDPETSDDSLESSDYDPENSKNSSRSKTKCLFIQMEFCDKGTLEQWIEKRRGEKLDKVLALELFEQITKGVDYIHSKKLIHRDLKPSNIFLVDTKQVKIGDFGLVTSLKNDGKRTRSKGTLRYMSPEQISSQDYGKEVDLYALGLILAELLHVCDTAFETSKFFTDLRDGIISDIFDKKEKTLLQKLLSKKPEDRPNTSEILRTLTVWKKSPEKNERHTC

The target of experiment [3] is Serine/threonine-protein kinase MARK2 (Homo sapiens) (UniProt Q7KZI7). The experiment in a line: Inhibition of MARK2 in human SKCO1 cells at 1 uM after 4 hrs using biotin labeled DLKAENLLLDADMNIK probe by mass-spectrometric analysis relative to control. In kind it is cell-based.
Chain of Serine/threonine-protein kinase MARK2 (Homo sapiens) (Q7KZI7 whole entry): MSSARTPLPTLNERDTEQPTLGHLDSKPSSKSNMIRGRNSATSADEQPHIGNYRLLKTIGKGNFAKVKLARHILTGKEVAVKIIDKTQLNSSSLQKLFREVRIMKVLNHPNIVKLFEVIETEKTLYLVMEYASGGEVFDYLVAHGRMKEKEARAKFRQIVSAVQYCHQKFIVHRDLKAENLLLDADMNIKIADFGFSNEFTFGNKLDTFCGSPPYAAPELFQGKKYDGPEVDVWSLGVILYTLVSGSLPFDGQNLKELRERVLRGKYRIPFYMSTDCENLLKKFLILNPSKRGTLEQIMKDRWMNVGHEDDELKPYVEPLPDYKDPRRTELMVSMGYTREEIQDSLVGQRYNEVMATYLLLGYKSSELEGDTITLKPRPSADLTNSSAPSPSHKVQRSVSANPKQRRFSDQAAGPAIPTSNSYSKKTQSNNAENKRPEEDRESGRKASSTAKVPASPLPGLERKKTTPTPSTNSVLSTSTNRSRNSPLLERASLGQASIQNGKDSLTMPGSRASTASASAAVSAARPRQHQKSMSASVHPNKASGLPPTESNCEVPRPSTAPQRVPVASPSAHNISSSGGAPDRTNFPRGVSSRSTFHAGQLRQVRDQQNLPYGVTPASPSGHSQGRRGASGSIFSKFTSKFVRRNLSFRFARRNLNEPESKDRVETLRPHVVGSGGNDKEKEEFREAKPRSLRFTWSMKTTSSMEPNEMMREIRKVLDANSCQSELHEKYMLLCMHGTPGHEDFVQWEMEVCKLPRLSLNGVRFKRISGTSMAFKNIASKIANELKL
Experiment [4] deals with Dual specificity mitogen-activated protein kinase kinase 1 (Homo sapiens) (UniProt Q02750). In words: Inhibition of MAP2K1 in human SKCO1 cells at 1 uM after 4 hrs using biotin labeled IMHRDVKPSNILVNSR probe by mass-spectrometric analysis relative to control. The experiment is classed as cell-based. In a few lines:
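Live SK-CO-1 cells treated 4 h at 1 μM (DMSO control); cells lysed and lysates labeled with lysine-reactive ATP/ADP-biotin probe (KiNativ); probe-labeled kinase peptides quantified by mass spectrometry; inhibition expressed as percent reduction in probe-dependent recovery versus DMSO-treated cells.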

For experiment [5], the target named is Serine/threonine-protein kinase PLK1 (Homo sapiens) (UniProt P53350). The experiment in a line: Inhibition of PLK1 in human SKCO1 cells at 1 uM after 4 hrs using biotin labeled CFEISDADTKEVFAGKIVPK probe by mass-spectrometric analysis relative to control. In kind it is cell-based. The gist of the method:
as §1

In experiment [6] the target is T1, Mixed lineage kinase domain-like protein (Homo sapiens) (UniProt Q8NB16).
T1 sequence (whole entry): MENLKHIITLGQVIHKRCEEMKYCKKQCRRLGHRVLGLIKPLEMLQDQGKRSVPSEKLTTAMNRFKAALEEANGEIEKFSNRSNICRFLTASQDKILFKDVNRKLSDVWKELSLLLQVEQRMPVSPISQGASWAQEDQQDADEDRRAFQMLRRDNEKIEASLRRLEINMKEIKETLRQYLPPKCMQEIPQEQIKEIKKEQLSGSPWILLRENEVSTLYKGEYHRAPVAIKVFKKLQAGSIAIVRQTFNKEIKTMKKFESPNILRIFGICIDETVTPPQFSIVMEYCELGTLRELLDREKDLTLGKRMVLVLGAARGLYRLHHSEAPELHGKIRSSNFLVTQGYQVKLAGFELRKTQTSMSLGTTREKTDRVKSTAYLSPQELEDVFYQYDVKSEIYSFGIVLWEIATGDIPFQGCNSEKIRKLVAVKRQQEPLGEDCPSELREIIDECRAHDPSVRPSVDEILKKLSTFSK
In words: Inhibition of MLKL in human SKCO1 cells at 1 uM after 4 hrs using biotin labeled APVAIKVFK probe by mass-spectrometric analysis relative to control. In kind it is cell-based.

In experiment [7] the target is Serine/threonine-protein kinase VRK2 (Homo sapiens) (UniProt Q86Y07). The experiment in a line: Inhibition of VRK2 in human SKCO1 cells at 1 uM after 4 hrs using biotin labeled MLDVLEYIHENEYVHGDIKAANLLLYK probe by mass-spectrometric analysis relative to control. The experiment is classed as cell-based. In a few lines:
as §1

For experiment [8], the target named is T2, Serine/threonine-protein kinase TAO3 (Homo sapiens) (UniProt Q9H2K8).
T2 sequence (whole entry): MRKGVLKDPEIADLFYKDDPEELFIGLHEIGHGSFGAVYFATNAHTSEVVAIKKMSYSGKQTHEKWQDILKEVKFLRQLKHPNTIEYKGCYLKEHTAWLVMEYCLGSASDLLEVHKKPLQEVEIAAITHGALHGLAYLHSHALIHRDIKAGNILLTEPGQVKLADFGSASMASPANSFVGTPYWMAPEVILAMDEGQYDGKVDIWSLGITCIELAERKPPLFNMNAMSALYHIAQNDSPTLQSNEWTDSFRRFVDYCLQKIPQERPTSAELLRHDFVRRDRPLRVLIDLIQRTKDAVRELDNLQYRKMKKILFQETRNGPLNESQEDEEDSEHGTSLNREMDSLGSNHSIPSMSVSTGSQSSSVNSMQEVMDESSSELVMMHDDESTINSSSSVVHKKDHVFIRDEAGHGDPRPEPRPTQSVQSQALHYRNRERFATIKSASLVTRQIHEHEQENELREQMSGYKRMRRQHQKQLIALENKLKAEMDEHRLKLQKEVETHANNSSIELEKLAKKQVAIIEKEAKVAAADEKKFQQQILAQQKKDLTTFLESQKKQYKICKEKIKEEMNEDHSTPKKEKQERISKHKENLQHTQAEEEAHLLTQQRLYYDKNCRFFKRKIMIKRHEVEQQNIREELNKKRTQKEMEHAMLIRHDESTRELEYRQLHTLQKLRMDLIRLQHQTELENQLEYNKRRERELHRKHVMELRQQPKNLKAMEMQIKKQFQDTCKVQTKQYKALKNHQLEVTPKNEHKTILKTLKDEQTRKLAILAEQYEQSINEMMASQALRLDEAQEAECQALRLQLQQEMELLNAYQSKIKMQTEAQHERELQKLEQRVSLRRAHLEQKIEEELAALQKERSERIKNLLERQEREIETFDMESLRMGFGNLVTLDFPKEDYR
In words: Inhibition of TAO3 in human SKCO1 cells at 1 uM after 4 hrs using biotin labeled DIKAGNILLTEPGQVK probe by mass-spectrometric analysis relative to control. In kind it is cell-based. The gist of the method:
as §1

Experiment [9] deals with Tyrosine-protein kinase CSK (Homo sapiens) (UniProt P41240). The experiment in a line: Inhibition of CSK in human SKCO1 cells at 1 uM after 4 hrs using biotin labeled VSDFGLTKEASSTQDTGKLPVK probe by mass-spectrometric analysis relative to control. The experiment is classed as cell-based.
Chain of Tyrosine-protein kinase CSK (Homo sapiens) (P41240 2-450 limits assumed): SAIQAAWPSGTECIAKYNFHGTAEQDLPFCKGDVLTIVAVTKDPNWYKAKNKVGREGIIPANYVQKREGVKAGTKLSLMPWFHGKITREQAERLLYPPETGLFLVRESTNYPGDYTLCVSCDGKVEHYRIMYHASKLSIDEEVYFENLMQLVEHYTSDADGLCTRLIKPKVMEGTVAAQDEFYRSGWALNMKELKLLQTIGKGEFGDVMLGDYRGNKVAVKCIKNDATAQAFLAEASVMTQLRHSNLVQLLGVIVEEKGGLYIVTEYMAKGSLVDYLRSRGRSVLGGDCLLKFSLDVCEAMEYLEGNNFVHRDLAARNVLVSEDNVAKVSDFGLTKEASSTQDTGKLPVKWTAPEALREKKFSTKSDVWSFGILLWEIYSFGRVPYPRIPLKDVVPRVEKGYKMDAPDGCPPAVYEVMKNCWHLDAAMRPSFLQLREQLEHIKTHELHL
For experiment [10], the target named is Mitogen-activated protein kinase kinase kinase 20 (Homo sapiens) (UniProt Q9NYL2). In words: Inhibition of ZAK in human SKCO1 cells at 1 uM after 4 hrs using biotin labeled WISQDKEVAVKK probe by mass-spectrometric analysis relative to control. The experiment is classed as cell-based. The gist of the method: as §1
Chain of Mitogen-activated protein kinase kinase kinase 20 (Homo sapiens) (Q9NYL2 2-800 limits assumed): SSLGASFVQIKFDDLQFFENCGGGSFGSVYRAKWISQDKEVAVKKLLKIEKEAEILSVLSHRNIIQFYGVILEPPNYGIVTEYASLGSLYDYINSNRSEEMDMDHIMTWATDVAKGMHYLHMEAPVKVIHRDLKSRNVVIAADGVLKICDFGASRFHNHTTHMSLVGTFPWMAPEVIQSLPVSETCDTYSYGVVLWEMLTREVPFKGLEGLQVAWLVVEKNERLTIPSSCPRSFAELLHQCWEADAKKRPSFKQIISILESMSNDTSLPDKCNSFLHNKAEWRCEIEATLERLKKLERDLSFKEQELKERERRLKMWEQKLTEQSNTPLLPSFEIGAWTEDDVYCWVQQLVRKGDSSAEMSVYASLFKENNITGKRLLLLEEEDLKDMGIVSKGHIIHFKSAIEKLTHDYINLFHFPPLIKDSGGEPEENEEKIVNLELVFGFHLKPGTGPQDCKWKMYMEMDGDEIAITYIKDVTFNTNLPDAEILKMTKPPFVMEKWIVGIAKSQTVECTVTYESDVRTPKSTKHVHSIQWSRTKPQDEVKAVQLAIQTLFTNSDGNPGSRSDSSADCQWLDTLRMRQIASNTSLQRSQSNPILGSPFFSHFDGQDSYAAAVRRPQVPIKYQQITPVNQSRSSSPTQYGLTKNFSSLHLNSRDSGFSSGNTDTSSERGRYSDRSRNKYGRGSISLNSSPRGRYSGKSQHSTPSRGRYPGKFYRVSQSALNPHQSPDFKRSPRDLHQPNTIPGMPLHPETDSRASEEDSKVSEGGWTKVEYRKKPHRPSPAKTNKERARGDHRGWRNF

One may read the inhibition as the relative decrease from the control value, in per cent.

Chain of Serine/threonine-protein kinase PLK1 (Homo sapiens) (P53350 whole entry): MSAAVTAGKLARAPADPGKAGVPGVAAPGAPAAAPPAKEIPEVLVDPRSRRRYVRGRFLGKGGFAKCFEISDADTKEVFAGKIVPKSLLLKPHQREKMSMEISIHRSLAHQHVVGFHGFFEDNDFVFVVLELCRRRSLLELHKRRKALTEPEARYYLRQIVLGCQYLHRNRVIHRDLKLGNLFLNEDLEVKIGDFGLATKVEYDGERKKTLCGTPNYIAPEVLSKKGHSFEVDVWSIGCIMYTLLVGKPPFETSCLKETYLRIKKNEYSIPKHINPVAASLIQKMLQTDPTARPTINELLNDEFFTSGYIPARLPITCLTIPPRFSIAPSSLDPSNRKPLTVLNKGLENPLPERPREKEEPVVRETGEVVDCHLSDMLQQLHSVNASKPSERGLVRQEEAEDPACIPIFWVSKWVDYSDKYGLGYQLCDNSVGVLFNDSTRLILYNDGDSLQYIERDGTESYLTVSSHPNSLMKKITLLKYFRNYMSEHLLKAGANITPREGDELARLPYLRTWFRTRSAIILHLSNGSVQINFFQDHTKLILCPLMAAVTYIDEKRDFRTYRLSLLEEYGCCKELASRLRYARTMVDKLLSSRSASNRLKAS
Chain of Serine/threonine-protein kinase VRK2 (Homo sapiens) (Q86Y07 whole entry): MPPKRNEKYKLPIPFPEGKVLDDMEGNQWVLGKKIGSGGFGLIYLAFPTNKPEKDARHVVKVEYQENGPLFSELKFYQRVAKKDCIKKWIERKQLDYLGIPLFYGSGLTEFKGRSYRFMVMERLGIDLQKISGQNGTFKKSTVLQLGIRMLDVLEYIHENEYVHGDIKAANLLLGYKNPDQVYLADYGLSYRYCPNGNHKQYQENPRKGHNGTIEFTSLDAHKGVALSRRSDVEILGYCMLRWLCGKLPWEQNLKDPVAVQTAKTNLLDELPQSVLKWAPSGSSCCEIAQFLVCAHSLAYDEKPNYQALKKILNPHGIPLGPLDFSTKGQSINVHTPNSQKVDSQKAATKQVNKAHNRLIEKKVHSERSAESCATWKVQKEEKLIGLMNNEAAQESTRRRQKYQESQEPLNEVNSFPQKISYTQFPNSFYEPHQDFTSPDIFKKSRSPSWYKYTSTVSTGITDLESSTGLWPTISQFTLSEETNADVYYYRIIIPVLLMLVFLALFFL
Chain of Dual specificity mitogen-activated protein kinase kinase 1 (Homo sapiens) (Q02750 whole entry): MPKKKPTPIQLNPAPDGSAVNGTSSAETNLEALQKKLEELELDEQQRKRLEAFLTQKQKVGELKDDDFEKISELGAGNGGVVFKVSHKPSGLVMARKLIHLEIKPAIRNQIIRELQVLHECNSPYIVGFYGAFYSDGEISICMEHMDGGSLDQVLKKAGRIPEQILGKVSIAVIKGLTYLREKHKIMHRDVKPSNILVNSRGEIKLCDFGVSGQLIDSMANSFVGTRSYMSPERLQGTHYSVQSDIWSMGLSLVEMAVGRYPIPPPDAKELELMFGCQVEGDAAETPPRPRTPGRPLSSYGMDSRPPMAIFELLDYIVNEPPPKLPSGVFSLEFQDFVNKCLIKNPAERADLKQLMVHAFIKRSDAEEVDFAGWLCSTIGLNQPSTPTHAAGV

In the case of `C=CC(=O)Nc1ccccc1Oc1nc(Nc2cnn(CCOC)c2)ncc1Cl`, the inhibition is 57.9% in experiment [1]; 2.5% in experiment [2]; -8.4% in [3]; -7.9% in experiment [4]; 59.9% in [5]; 53.7% in experiment [6]. For the same molecule, the inhibition in experiment [7] was 3.6%; in [8], 9.6%; in experiment [9] it was 5.2%; in experiment [10] it was -9.2%.

Consider `COc1cc(O)c2c(c1)/C=C/C[C@H](O)[C@H](O)C(=O)/C=C\C[C@H](C)OC2=O`, for which the inhibition in experiment [1] was 55.7%; in experiment [2] it was -6.6%; in experiment [3], 3.6%; in [4] it was 89.4%; in experiment [5], 61.5%; in experiment [6] it was 56.6%. Besides, the inhibition in experiment [7] is 20.4%; in [8], 39.4%; in experiment [9] it was -1.8%; in experiment [10], 87.5%.

As to `C=CC(=O)Nc1ccccc1Nc1nc(Nc2ccc(N3CCN(C)CC3)cc2)ncc1Cl`, the inhibition was 95.1% in experiment [1]; 2.6% in experiment [2]; -7.2% in [3]; 60% in [4]; 54.6% in experiment [5]; 52.3% in experiment [6]. For the same molecule, the inhibition in experiment [7] is 10.3%; in [8], 13.1%; in experiment [9], -0.8%; in experiment [10], 26%.
